In data set [1] the target is PI3-kinase p110-alpha/p85-alpha (Homo sapiens, UniProt P42336). Kind of data set: Inhibition of His-tagged human full length PI3Kalpha coexpressed with p85 alpha in baculovirus expression system using PIP2 peptide as substrate incubated for 1 hr in presence ATP by Kinase-Glo assay.
Data set [2] concerns the target Phosphatidylinositol 4,5-bisphosphate 3-kinase catalytic subunit gamma isoform (Homo sapiens, UniProt P48736). Kind of data set: Inhibition of GST-tagged human recombinant PI3Kgamma catalytic domain (468 to 1203 residues) expressed in insect cells using PIP2 peptide as substrate incubated for 1 hr in presence ATP by ADP-Glo Kinase Assay. Summed up: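 ADP-Glo reagent 1 for 40 min, then reagent 2 with 60 min equilibration before reading. IC50 taken from inhibition curves; average of at least two runs.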

For a further data set, the system named is U-87 MG. Nature of the data set: Antiproliferative activity against human U87MG cells harboring PTEN deletion assessed as reduction in cell viability after 3 days by CellTiter-Glo luminescence assay. In kind it is functional, cell-based, U-87MG ATCC. Conditions: 72 h. The method, boiled down: (§1)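 ATCC lines, 10% FBS: T47D, H1975, H460 in RPMI1640; U87MG in DMEM; A549 in F12K. Seeded 3×10^3 per well the day before, exposed to 3-fold serial dilutions or DMSO for 3 days at 37 °C, 5% CO2; CellTiter-Glo luminescence.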

Another data set has as its system T47D. Nature of the data set: Antiproliferative activity against human T47D cells harboring PIK3CA mutation assessed as reduction in cell viability after 3 days by CellTiter-Glo luminescence assay. In kind it is functional, cell-based. To be noted: 72 h. Summed up:
as §1

For a further data set, the system named is NCI-H1975. Nature of the data set: Antiproliferative activity against human NCI-H1975 cells harboring PIK3CA mutation assessed as reduction in cell viability after 3 days by CellTiter-Glo luminescence assay. In kind it is functional, cell-based. Conditions: NCI-H1975, 72 h. The method, boiled down:
as §1

The test system of a further data set is NCI-H460. Kind of data set: Antiproliferative activity against human NCI-H460 cells harboring PIK3CA mutation assessed as reduction in cell viability after 3 days by CellTiter-Glo luminescence assay. To be noted: NCI-H460, 72 h. In kind it is functional, cell-based. The method, boiled down: as §1
In a further data set the test system is A549. Nature of the data set: Antiproliferative activity against human A549 cells assessed as reduction in cell viability after 3 days by CellTiter-Glo luminescence assay. In kind it is functional, cell-based. To be noted: A549, 72 h. Summed up: as §1
Data set [3] in a line: Apparent permeability across basolateral to apical side in human Caco2 cells at 2 uM incubated for 2 hrs by LC-MS/MS analysis. To be noted: Caco-2. In kind it is ADME, cell-based. The method, boiled down: (§2)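 Caco-2 monolayers grown 21–28 days; compound 2 µM both directions in duplicate, DMSO <1%; 2 h at 37 °C, 5% CO2 without shaking. Donor and receiver levels by LC/MS/MS; integrity by lucifer yellow. Papp = (dCr/dt)×Vr/(A×C0); efflux ratio = Papp(B-A)/Papp(A-B).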

Data set [4] in a line: Efflux ratio of permeability from basolateral to apical over apical to basolateral side in human Caco2 cells at 2 uM incubated for 2 hrs by LC-MS/MS analysis. To be noted: Caco-2. In kind it is ADME, cell-based. Summed up: as §2
A short description of data set [5]: Half life in rat liver microsomes at 1 uM by LC-MS/MS analysis. In kind it is ADME, Microsome. Summed up:
(§3)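 Compound 1 µM with human or rat microsomes 0.5 mg/mL, preincubated 10 min at 37 °C in 100 mM potassium phosphate pH 7.4, 10 mM MgCl2; started with NADPH, sampled 0–60 min, quenched with cold acetonitrile, LC–MS/MS. A parallel no-NADPH control was run.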

Data set [6] is described as follows: AUC (0 to infinity) in Sprague-Dawley rat at 5 mg/kg, iv measured after 24 hrs by LC-MS/MS analysis. In kind it is ADME, organism-based. More on the design: route intravenous, dose 5 mg/kg, time 24 hrs. Conditions: in vivo. Summed up:
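Male SD rats (n=6), single 5 mg/kg intravenous dose; heparinised blood at 0.083–24 h, centrifuged at 4 °C; plasma quantified by LC–MS/MS; noncompartmental parameters.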

Data set [7] is described as follows: Clearance in human liver microsomes at 1 uM measured after 60 mins by LC-MS/MS analysis. In kind it is ADME, Microsome. To be noted: read-out: CLH. The method, boiled down: as §3
Data set [8] addresses Phosphatidylinositol 4,5-bisphosphate 3-kinase catalytic subunit alpha isoform (Homo sapiens) (UniProt P42336). Nature of the data set: Inhibition of PI3Kalpha in human T47D cells assessed as inhibition of insulin-stimulated Akt phosphorylation at Ser473 residue at 3 uM preincubated for 2 hrs followed by incubation with insulin for 2 hrs by western blot analysis relative to control. In kind it is cell-based. To be noted: time 4.0 hrs. The method, boiled down:
(§4)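 T47D cells given compound at 37 °C for 2 h, then stimulated with 1 µg/mL insulin for 2 h; lysed in RIPA with protease/phosphatase inhibitors and 1 mM PMSF; BCA-normalised SDS-PAGE, PVDF blot probed overnight at 4 °C for total Akt and pAkt Ser473, infrared secondary detection.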

Data set [9] has the same target. Kind of data set: Inhibition of PI3Kalpha in human T47D cells assessed as inhibition of insulin-stimulated Akt phosphorylation at Ser473 residue at 1 uM preincubated for 2 hrs followed by incubation with insulin for 2 hrs by western blot analysis relative to control. In kind it is cell-based. Conditions: time 4.0 hrs. The method, boiled down: as §4
The target is the same in data set [10]. Nature of the data set: Inhibition of PI3Kalpha in human T47D cells assessed as inhibition of insulin-stimulated Akt phosphorylation at Ser473 residue preincubated for 2 hrs followed by incubation with insulin for 2 hrs by western blot analysis relative to control. In kind it is cell-based. Conditions: dose 0.1-3 µM, time 4.0 hrs. The method, boiled down: as §4

Data set [11] addresses Voltage-gated inwardly rectifying potassium channel KCNH2 (Homo sapiens, UniProt Q12809). Kind of data set: Inhibition of human ERG expressed in CHO cells assessed as inhibition of channel tail current at holding potential of -80 mV by Qpatch assay. In kind it is cell-based. Summed up:
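CHO cells stably expressing hERG, QPatch in single-hole mode at room temperature, held at […]; each concentration superfused to steady-state block (three superimposable traces), washout between concentrations; cisapride as quality control.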

The text below walks through data of ChEMBL document CHEMBL4765307, “Design, synthesis and biological activity of novel 2,3,4,5-tetra-substituted thiophene derivatives as PI3Kα inhibitors with potent antitumor activity” (Eur J Med Chem, 2020).

Some results are limits rather than exact numbers.

Sequence of Phosphatidylinositol 4,5-bisphosphate 3-kinase catalytic subunit alpha isoform (Homo sapiens) (P42336 whole entry, canonical isoform): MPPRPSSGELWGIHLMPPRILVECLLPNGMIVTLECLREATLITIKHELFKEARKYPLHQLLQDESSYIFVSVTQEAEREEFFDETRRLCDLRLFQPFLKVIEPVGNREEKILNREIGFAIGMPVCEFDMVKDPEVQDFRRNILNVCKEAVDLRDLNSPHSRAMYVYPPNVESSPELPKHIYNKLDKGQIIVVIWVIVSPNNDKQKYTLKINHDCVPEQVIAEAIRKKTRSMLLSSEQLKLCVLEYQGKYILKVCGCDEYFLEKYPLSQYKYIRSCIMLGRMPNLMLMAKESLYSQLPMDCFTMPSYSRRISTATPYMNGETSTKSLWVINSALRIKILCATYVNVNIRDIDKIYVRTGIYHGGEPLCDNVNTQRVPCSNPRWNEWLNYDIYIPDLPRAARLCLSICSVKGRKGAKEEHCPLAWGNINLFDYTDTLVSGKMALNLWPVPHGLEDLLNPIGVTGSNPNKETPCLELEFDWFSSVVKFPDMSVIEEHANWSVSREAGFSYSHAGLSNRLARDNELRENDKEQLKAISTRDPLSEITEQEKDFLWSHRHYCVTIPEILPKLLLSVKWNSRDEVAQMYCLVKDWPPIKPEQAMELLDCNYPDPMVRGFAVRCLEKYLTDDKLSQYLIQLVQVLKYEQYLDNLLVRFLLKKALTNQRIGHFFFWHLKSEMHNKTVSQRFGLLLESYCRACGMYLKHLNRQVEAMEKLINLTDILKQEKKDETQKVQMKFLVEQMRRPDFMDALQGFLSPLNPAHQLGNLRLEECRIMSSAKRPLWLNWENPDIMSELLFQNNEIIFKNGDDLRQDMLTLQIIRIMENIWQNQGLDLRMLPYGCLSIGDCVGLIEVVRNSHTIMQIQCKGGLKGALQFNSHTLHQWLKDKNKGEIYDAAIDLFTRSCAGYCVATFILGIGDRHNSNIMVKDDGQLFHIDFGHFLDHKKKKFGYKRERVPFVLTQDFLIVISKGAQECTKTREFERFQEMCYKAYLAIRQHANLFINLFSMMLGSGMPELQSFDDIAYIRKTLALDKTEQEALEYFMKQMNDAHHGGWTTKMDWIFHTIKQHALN
Sequence of PI3-kinase p110-alpha/p85-alpha (P27986 whole entry, the tested form may be a part, canonical isoform): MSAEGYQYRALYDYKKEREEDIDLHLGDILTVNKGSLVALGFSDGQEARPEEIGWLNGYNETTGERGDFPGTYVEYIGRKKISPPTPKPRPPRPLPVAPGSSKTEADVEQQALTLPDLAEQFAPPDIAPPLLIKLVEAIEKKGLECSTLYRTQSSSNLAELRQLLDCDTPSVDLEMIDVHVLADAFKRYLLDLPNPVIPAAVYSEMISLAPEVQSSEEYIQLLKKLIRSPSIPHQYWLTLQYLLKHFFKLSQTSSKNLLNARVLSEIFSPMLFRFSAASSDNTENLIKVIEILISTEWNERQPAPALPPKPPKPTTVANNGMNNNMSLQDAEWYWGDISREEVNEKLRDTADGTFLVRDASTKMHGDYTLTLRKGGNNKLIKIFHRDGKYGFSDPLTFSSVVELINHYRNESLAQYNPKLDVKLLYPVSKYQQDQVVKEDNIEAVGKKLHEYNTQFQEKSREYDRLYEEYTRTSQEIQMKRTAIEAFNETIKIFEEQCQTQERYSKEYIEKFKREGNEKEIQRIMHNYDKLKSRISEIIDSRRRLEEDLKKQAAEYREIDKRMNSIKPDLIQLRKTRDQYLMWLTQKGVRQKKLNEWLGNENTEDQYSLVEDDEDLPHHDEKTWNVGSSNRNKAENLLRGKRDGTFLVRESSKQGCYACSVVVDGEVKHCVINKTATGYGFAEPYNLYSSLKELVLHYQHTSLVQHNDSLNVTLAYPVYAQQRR
Sequence of PI3-kinase p110-alpha/p85-alpha (P42336 whole entry, the tested form may be a part, canonical isoform): as the sequence (P42336 whole entry, canonical isoform) above
Sequence of Phosphatidylinositol 4,5-bisphosphate 3-kinase catalytic subunit gamma isoform (P48736 whole entry, the tested form may be a part, canonical isoform): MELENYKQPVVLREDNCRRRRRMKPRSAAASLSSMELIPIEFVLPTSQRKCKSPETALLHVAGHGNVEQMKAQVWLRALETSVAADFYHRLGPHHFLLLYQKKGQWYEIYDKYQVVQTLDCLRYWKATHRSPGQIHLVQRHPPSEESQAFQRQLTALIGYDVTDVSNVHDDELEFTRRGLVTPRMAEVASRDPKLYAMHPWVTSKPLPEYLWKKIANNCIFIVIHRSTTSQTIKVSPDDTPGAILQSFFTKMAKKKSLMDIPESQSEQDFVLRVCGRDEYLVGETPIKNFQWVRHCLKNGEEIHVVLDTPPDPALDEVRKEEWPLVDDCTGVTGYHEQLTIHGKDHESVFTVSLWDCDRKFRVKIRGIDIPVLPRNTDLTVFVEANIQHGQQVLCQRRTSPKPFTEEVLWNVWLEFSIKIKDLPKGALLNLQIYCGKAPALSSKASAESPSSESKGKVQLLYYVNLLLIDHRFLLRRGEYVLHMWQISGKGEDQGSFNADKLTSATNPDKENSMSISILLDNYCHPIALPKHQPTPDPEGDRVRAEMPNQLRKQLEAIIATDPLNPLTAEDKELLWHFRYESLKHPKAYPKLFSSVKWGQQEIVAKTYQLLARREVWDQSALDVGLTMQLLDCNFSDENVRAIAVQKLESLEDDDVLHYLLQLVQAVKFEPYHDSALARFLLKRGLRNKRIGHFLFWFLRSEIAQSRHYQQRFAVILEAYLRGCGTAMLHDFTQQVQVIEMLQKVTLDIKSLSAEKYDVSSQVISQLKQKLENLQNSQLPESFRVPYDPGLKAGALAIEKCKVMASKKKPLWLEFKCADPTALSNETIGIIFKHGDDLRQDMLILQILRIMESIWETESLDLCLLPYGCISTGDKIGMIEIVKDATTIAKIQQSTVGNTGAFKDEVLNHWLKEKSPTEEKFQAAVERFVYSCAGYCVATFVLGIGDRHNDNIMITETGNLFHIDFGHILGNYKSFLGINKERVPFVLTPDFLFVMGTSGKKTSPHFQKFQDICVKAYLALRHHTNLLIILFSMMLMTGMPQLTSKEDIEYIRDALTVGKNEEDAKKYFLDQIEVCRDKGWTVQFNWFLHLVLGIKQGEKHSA
Sequence of Voltage-gated inwardly rectifying potassium channel KCNH2 (Q12809 whole entry, the tested form may be a part): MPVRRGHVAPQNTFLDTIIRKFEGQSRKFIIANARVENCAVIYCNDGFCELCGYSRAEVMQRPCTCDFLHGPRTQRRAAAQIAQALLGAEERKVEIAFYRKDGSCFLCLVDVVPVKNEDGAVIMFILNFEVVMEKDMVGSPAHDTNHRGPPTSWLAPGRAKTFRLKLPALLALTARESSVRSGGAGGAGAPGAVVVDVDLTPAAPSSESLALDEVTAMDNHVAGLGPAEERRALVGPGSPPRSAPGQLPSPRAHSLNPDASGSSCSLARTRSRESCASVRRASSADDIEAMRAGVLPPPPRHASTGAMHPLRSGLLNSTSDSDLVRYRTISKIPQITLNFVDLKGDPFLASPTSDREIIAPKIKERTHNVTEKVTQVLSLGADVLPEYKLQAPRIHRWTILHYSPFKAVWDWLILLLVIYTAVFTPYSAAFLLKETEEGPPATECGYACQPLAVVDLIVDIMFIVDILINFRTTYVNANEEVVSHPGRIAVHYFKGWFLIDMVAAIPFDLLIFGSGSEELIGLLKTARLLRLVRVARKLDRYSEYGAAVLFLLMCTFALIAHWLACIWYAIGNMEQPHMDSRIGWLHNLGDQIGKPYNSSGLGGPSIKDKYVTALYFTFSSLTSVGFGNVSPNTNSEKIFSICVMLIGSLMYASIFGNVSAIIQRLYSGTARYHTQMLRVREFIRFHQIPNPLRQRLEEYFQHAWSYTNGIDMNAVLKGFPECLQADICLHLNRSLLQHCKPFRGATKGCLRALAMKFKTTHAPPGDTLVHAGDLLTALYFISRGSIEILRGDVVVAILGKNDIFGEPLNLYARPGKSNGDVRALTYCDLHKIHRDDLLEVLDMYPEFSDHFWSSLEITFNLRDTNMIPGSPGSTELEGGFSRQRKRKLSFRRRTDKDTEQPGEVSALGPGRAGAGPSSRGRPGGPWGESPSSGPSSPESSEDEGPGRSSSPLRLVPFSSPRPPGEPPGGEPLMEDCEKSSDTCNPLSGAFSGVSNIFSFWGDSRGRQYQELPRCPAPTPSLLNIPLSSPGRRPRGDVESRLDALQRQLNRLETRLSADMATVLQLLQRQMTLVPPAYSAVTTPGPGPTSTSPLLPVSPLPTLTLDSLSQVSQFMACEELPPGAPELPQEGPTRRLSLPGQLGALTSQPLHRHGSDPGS

With `N#Cc1c(N2CCOCC2)sc(-c2nc[nH]n2)c1-c1ccc(NC(=O)Nc2ccccc2Cl)cc1`, the IC50 in [1] was found to be 9.2 nM; in data set [2] it was 258 nM; in the data set on U-87 MG it was 2860 nM; in the data set on T47D, 310 nM; in the data set on NCI-H1975, 1060 nM; in the data set on NCI-H460 it was 200 nM. Also, the results for the IC50 (in the data set on A549; in [11]) were 3840 nM and over 30000 nM, respectively. Besides, the results for the inhibition constant Ki in data set [1] and in data set [2] were 5.1 nM and 193 nM, respectively. The Papp B→A at 2 h, 2 µM in [3] was found to be 8.4 ×10⁻⁶ cm/s. In addition, the efflux ratio at 2 h, 2 µM in data set [4] came out at 1.08. Besides, the half-life at 1 µM in data set [5] came out at 44.7 min. This compound gave an AUC(0-inf) in [6] of 1620 ng·h/mL. In addition, the microsomal CLint at 1 µM in [7] amounted to 24.8 µL/min/mg. The results for the inhibition in [8], in data set [9] and in data set [10] were 90%, 78% and “Dose-dependent effect”, respectively.
